Only some compounds are listed: those with a hit (about 1.7% of all), similar ones and a draw of the others.
PGE2 EP2 inh: blocks the human prostaglandin E2 receptor EP2; P43116; C6 glioma cells expressing human EP2, cAMP TR-FRET; cells stimulated with saturating PGE2; inhibition, % at 25 µM; hit rate 0.52% among 260,000;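 active = percent inhibition above 40 after rounding to a whole number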;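 note: rat C6 glioma host cells with rolipram phosphodiesterase inhibitor present; the protocol text gives 20 µM as final concentration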
Target sequence (P43116 whole entry, looked up): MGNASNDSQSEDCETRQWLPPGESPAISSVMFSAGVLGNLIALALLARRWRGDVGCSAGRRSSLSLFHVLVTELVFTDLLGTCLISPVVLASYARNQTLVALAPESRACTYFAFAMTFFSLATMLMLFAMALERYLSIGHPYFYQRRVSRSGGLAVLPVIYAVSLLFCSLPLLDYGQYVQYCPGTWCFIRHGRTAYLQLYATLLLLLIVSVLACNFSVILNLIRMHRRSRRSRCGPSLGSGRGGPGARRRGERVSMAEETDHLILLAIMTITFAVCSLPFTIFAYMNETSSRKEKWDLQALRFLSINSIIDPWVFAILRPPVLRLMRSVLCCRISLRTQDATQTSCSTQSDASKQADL
EP2 mod: modulators of human EP2 prostaglandin E2 receptor; EP2-expressing cells, cAMP HTRF FRET, PGE2 co-stimulation; induction, % at 25 µM; hit rate 0.83% among 260,000;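 active = compounds whose cAMP rise, as percent of the full-agonist control response, exceeds 60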;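 note: rat C6 glioma line stably carrying human EP2 under a CMV promoter; the protocol text gives 20 µM as final concentration; 100% = response of wells given 1 µM PGE2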
Hsp70 activator: Hsp70 transcriptional activation, primary screen | HeLa Hsp70 promoter luciferase reporter, luminescence; scaled: vehicle 0, proteasome-inhibitor control 100% | activation, % at 10 µM | hit rate 0.04% among 200,000;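 active = activation above the mean across all tested compounds plus 3 SD, cutoff set per campaign, cut at about 5.5% in these data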;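 note: 100% = MG132 at 30 µM as the positive control and 0% = DMSO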
Dynein cargo inh: blocks dynein driven cargo transport along microtubules. 3617.4 mouse cells, GR-EGFP nuclear translocation imaging; test concentration mostly 20 µM; stimulated with dexamethasone, 1 µM; stronger effect = lower value. z-score, hits read low. AID 1381. hit rate 0.47% among 220,000;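 active = plate z-score of nuclear minus cytoplasmic receptor signal below a set negative limit, without overly bright fluorescence or cell loss, cut at about -3.5 in these data, passing the limit was not always enough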;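 note: z-score of nuclear minus cytoplasmic ring GR-EGFP intensity difference per well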
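Buffer or medium: tetracycline-free induction medium containing charcoal-stripped FBS / Reagent: dexamethasone agonist, 1.0 µM final, for 30 min / Technique: automated 10x imaging of fixed Hoechst-stained cells / Times: induction 48 h, compound 1 h, agonist 30 min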
* hit, by the source's call; · = no result given; ! = a repeat was not active.

SMILES	PGE2 EP2 inh	EP2 mod	Hsp70 activator	Dynein cargo inh
O=c1ccc(-c2ccc3c(c2)OCO3)nn1C[C@@H]1CCCN1	·	3	·	·
Cc1ccc(NC(=O)c2cc(N3C(=O)C=CC3=O)ccc2N2CCOCC2)cc1Cl	94*	-59	0	-3.3
COc1cccc(C(=O)Nc2cccc(OCC(=O)c3ccccc3)c2)c1	25	-36	0	0.77
COC(=O)c1ccc(C(C(=O)NC2CCCCC2)N(Cc2ccc(F)cc2)C(=O)Cc2cccs2)cc1 (configuration not stated)	4	41	0	-0.77
COc1ccc(/C=C/C(=O)c2cc(O)ccc2O)cc1	50*	-49	·	·
O=C(NCCNCc1ccco1)c1ccc(F)cc1	14	-10	·	·
COc1ccccc1C(c1c(N)n(C)c(=O)n(C)c1=O)C(C)[N+](=O)[O-] (configuration not stated)	7	21	·	-0.21
COc1ccc(C(=O)N2CCn3c2nc2ccccc23)cc1	-1	-18	0	0.24
Cc1ccc(/C=N/N2CCN(Cc3ccccc3)CC2)o1	10	-25	0	-0.24
COc1ccc(-c2cc(C(F)(F)F)nc(SCC(=O)NCCN3CCOCC3)n2)cc1	20	-34	·	·
Cc1ccc(-c2nn(C(C)(C)C)c3ncnc(NS(=O)(=O)c4ccc([N+](=O)[O-])cc4)c23)cc1	11	62*	0	-0.37
O=C(CSc1nc2ccccc2cc1Cc1ccccc1)Nc1nccs1	18	64*	·	·
CC1(C)CC(NC(=O)C(=O)NC2CC(C)(C)N(O)C(C)(C)C2)CC(C)(C)N1O	11	-5	·	·
CCOC(=O)c1oc2ccc(OC)cc2c1CSc1ccccn1	18	62*	·	·
COc1cccc(/C=N/N2CCN(C3c4ccccc4-c4ccccc43)CC2)c1O	9	65*	·	-0.37
c1ccc(Cn2c(-c3ccco3)nc3nc4ccccc4nc32)cc1	17	62*	1	0.13
CC(C)(C=O)C1=CC(=O)c2ccccc2C1=O	16	-7	0	-3.6*
O=C(COc1ccc2ccccc2c1)NNC(=O)Cc1ccccc1	63*	-28	0	-0.27
CCOC(=O)C1CCCN(c2ncnc3c2[nH]c2cccc(OC)c23)C1 (configuration not stated)	10	42	0	0.83
Cc1ccc(S(=O)(=O)N2CCC(N3CCC(C)CC3)CC2)cc1Cl	10	-8	·	·
CC(C)(C)c1ccc(S(=O)(=O)/C=C/C#N)cc1	97*	-20	·	·
NCCS(=O)(=O)N1CCCC1	16	-13	·	·
Cc1cc(C)c(C)c(S(=O)(=O)N2CCCC2C(=O)O)c1C (configuration not stated)	5	7	·	·
O=C(O)c1c(-c2nccc3ccccc23)[nH]c(-c2ccccc2)c1S(=O)(=O)O	75*	20	·	·
COC(=O)CCCCCN1C(=O)/C(=C\c2ccncc2)SC1=S	51*	-40	·	-0.22
SMILES	PGE2 EP2 inh	EP2 mod	Hsp70 activator	Dynein cargo inh
COc1ccc(/C=C/C(=O)NCCn2c(C)cc3ccccc32)cc1OC	114*	-40	0	-0.8
COC(=O)CCCCCN1C(=O)/C(=C/c2ccc(OC)cc2)SC1=S	13	-16	·	·
O=C(Nc1cc(Cl)ccc1Oc1ccccc1)c1ccccc1F	11	46	0	0.46
Cc1cc(Cc2cc(Cc3cc(C)cc(C(C)(C)C)c3O)c(C)cc2C)c(O)c(C(C)(C)C)c1	52*	19	·	·
O=C1NN(c2ccccc2)C(=O)/C1=C\c1cccc(OC(=O)c2cccs2)c1	40*	-42	0	-3.3
CCc1cc(N2CCN(C(C)=O)CC2)n2nc3nc(C)cc(C)c3c2n1	·	-15	·	·
O=C(Nc1ccccc1)c1nn(-c2ccccc2)c(=O)cc1C(F)(F)F	15	8	0	-0.32
NC(=O)c1ccc(N=Cc2ccc([N+](=O)[O-])s2)cc1	32	-84	0	-4*
CN1CCc2c(sc3c2C(=O)NC(c2ccc4c(c2)OCO4)N3)C1 (configuration not stated)	41*	·	·	·
CC(C)[C@H](Cn1nc(C2CC2)ccc1=O)NC(=O)c1cnn2cccnc12	9	-12	·	·
CC1=CC2=NC(=O)CC(C)(C(=O)N3CCN(C4CCCCC4)C(=O)C3)N2C=C1 (configuration not stated)	1	0	·	·
Cc1sc(NC(=O)CN2CCOCC2)nc1-c1ccc2c(c1)CCN2S(C)(=O)=O	7	-16	·	·
COc1ccc(-c2nc(-c3ccccc3)cs2)cc1OC	10	12	·	·
Cc1cc(C)c2cc(CN(Cc3cccs3)C(c3nnnn3C(C)(C)C)C(C)C)c(=O)[nH]c2c1 (configuration not stated)	14	61*	·	·
CCOC(=O)c1cc(-c2ccc(Cl)cc2)n[nH]1	8	-55	·	·
CC1CCCCN1c1nc(-c2ccncc2)nc2ccccc12 (configuration not stated)	22	65*	0	-0.42
Cc1cc2c(C)ccc(C)c2nc1SCC(=O)O	14	79*	·	·
O=C(/C=C/c1ccccc1)c1ccccn1	25	12	0	-3.8*
CCOc1ccc(OCC)c(NC(=O)CSc2nc(C)nc3sc(C)c(C)c23)c1	10	42	·	·
CN1CCCN(C(=O)c2cc(=O)[nH]c3ccccc23)c2nc3ccccc3nc21	12	15	0	-0.55
CN(C)C(=O)CSc1nc(-c2ccccc2)c(-c2ccccc2)o1	8	63*	0	0.59
Cc1sc(N)c(C(=O)c2ccccc2)c1C	8	10	0	-0.74
O=C(c1ccncc1)N(Cc1nc2ccccc2c(=O)[nH]1)Cc1cccs1	10	1	·	·
COc1cccc(OCc2cc(/C=N/Nc3ccc(C(=O)O)cc3)ccc2OC)c1	9	62*	·	0.086
NC(N)=NC(N)=Nc1ccccc1	7	0	·	·
SMILES	PGE2 EP2 inh	EP2 mod	Hsp70 activator	Dynein cargo inh
Cn1c(=S)c2[nH]c(SCCN3C(=O)c4ccccc4C3=O)nc2n(C)c1=O	41*	21	·	·
CCOC(=O)c1c(-c2ccccc2)csc1NC(=O)C1CCCO1 (configuration not stated)	8	64*!	0	-0.22
Cc1ccc(CN(CCCn2ccnc2)Cc2ccc(F)cc2F)o1	8	23	·	·
CC1CCCCC1N1CCN(C(=O)c2cccc3ccccc23)CC1 (configuration not stated)	13	-97	·	·
COc1cc(C=O)ccc1OCc1ccccc1Br	5	65*	0	-0.32
O=C(O)c1ccc(-c2nc3scc(-c4ccccc4)c3c(=O)[nH]2)cc1	41*	-7	·	-0.83
Cc1nc2scc(-c3cccs3)c2c(=O)[nH]1	9	-2	0	-0.26
Cc1ccc(C)c(NC(=O)C(=O)NCCN2CCOCC2)c1	12	-15	·	·
CCn1c(SCC(=O)Nc2ccc(C(C)=O)cc2)nnc1-c1ccoc1C	11	-35	·	·
Clc1ccccc1C1CC(c2ccccc2)=Nc2ccccc2N1 (configuration not stated)	7	62*	·	-0.23
Cc1[nH]c2ccccc2c1-c1nc(-c2ccc(Cl)cc2)nnc1-c1ccccc1	5	4	0	1.1
O=C(COC(=O)[C@@H]1CCCN1S(=O)(=O)c1ccc(Cl)cc1)NC12CC3CC(CC(C3)C1)C2	68*	14	0	-0.27
Cc1nc2ccccn2c1C(=O)N=Nc1c(O)n(CCC(C)C)c2ccccc12	51*	-16	0	-0.13
CCOC(=O)CSc1ccc(-c2nc3ccccc3[nH]2)cn1	42*!	-49	0	-0.21
COc1cccc2cc(C(C)=O)oc12	6	4	0	0.2
